Laboratory results reported in ChEMBL document CHEMBL3808376, “Iminolactones as tools for inversion of the absolute configuration of α-amino acids and as inhibitors of cancer cell proliferation” (Eur J Med Chem, 2016).

Experiments:
EL4 = test: Antiproliferative activity against mouse EL4 cells after 48 hrs by Sulforhodamine B assay; type: functional, cell-based; conditions: EL4, 48 h
Outline: (§1)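 Cancer lines from the National Cancer Institute (murine leukemic EL4, human breast MCF7, human prostate PC3), in a standard high-flux screening format. Cells incubated with compound at several concentrations, 37 °C for 48 h. Trichloroacetic acid fixation, sulforhodamine B staining, absorbance read at 490 nm. IC50 reported as mean SD of three experiments.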

MCF7 = test: Antiproliferative activity against human MCF7 cells after 48 hrs by Sulforhodamine B assay; type: functional, cell-based; conditions: MCF7, 48 h; outline: as §1
[1] = Antiproliferative activity against human PC3 cells after 48 hrs by Sulforhodamine B assay; type: functional, cell-based; conditions: PC-3, 48 h; outline: as §1
[2] = Antiproliferative activity against mouse McCoy cells after 48 hrs by Sulforhodamine B assay; type: cell-based
[3] = Antiproliferative activity against human MCF10A cells after 48 hrs by Sulforhodamine B assay; type: cell-based; conditions: MCF-10A
[4] = Antiproliferative activity against mouse NIH/3T3 cells after 48 hrs by Sulforhodamine B assay; type: cell-based; conditions: NIH3T3, 48 h

SMILES | IC50 (MCF7) [µM] | IC50 (EL4) [µM] | IC50 [1] [µM] | IC50 [2] [µM] | IC50 [3] [µM] | IC50 [4] [µM]
CC(C)(C)OC(=O)CC[C@@H]1N=C2C[C@@H]3C[C@@H](C3(C)C)[C@]2(C)OC1=O | 40 | 36 | 42 | > 1000 | > 1000 | > 1000
CC1(C)N=C2C[C@H]3C[C@H](C3(C)C)[C@@]2(C)OC1=O | 162 | 149 | 166 | > 2000 | > 2000 | > 2000
CC1(C)[C@H]2CC[C@]1(C)[C@H]1OC(=O)[C@H](Cc3ccccc3)N=C21 | – | – | 160 | – | – | –
C[C@@]12CCCC[C@H]1CC[C@@H]1OC(=O)CN=C12 | 11 | 7.7 | 13 | > 2000 | > 2000 | > 2000
C[C@H]1N=C2C[C@H]3C[C@H](C3(C)C)[C@@]2(C)OC1=O | 38 | 27 | 42 | > 1800 | > 1800 | > 1800
CC1(C)[C@@H]2CC3=N[C@@H](CCC(=O)O)C(=O)O[C@@]3(C)[C@H]1C2 | 38 | 36 | 42 | > 1200 | > 1200 | > 1200
CC(C)(C)OC(=O)NCCC[C@H]1N=C2C[C@H]3C[C@H](C3(C)C)[C@@]2(C)OC1=O | 56 | 48 | 60 | > 1500 | > 1500 | > 1500
C[C@H]1N=C2[C@H](CC[C@@H]3CCCC[C@@]23C)OC1=O | 57 | 53 | 57 | > 2000 | > 2000 | > 2000
CC1(C)[C@@H]2CC3=NCC(=O)O[C@@]3(C)[C@H]1C2 | 22 | 19 | 43 | > 900 | > 900 | > 900
CC1(C)[C@H]2CC3=N[C@H](Cc4ccccc4)C(=O)O[C@]3(C)[C@@H]1C2 | 8.4 | 7.7 | 9.4 | > 1500 | > 1500 | > 1500
O=C1O[C@H]2CCc3ccccc3C2=N[C@H]1Cc1c[nH]c2ccccc12 | 39 | 36 | 39 | > 1000 | > 1000 | > 1000
C[C@@]12CCCC[C@H]1CC[C@@H]1OC(=O)[C@H](Cc3ccccc3)N=C12 | 53 | 50 | 51 | > 1700 | > 1700 | > 1700
CC1(C)[C@H]2CC[C@]1(C)[C@H]1OC(=O)CN=C21 | 135 | 82 | 145 | > 900 | > 900 | > 900
C[C@@]12CCCC[C@H]1CC=C(O)C2=O | 119 | 114 | 119 | > 2000 | > 2000 | > 2000
CC(C)(C)OC(=O)CC[C@H]1N=C2C[C@H]3C[C@H](C3(C)C)[C@@]2(C)OC1=O | 54 | 51 | 55 | > 1200 | > 1200 | > 1200

Second part, led by results:

IC50 (MCF7) [µM] | SMILES | IC50 (EL4) [µM] | IC50 [1] [µM] | IC50 [2] [µM] | IC50 [3] [µM] | IC50 [4] [µM]
17 | CC(C)(C)OC(=O)NCCCC[C@@H]1N=C2C[C@@H]3C[C@@H](C3(C)C)[C@]2(C)OC1=O | 15 | 18 | > 800 | > 800 | > 800
77 | C[C@@]12CCCC[C@H]1CC[C@@H]1OC(=O)[C@H](Cc3c[nH]c4ccccc34)N=C12 | 71 | 83 | > 1500 | > 1500 | > 1500
6.3 | CC(C)(C)OC(=O)NCCC[C@@H]1N=C2C[C@@H]3C[C@@H](C3(C)C)[C@]2(C)OC1=O | 4.1 | 6.6 | > 1200 | > 1200 | > 1200
142 | CC(C)(C)OC(=O)n1cnc(C[C@H]2N=C3C[C@H]4C[C@H](C4(C)C)[C@@]3(C)OC2=O)c1 | 139 | 147 | > 1300 | > 1300 | > 1300
41 | O=C1O[C@H]2CCc3ccccc3C2=N[C@H]1Cc1ccccc1 | 39 | 45 | > 1000 | > 1000 | > 1000
34 | CC1(C)[C@H]2CC3=N[C@H](CCC(=O)O)C(=O)O[C@]3(C)[C@@H]1C2 | 30 | 38 | > 1200 | > 1200 | > 1200
15.3 | CC(C)(C)OC(=O)NCCCC[C@H]1N=C2C[C@H]3C[C@H](C3(C)C)[C@@]2(C)OC1=O | 14.5 | 15.9 | > 1300 | > 1300 | > 1300
154 | C[C@@H]1N=C2C[C@@H]3C[C@@H](C3(C)C)[C@]2(C)OC1=O | 145 | 149 | > 2000 | > 2000 | > 2000
> 300 | CC1(C)[C@H]2CC3=NCC(=O)O[C@]3(C)[C@@H]1C2 | > 300 | > 300 | > 2000 | > 2000 | > 2000
> 300 | CC1(C)[C@@H]2CC3=N[C@@H](Cc4ccccc4)C(=O)O[C@@]3(C)[C@H]1C2 | > 300 | > 300 | > 1000 | > 1000 | > 1000
12 | C[C@@]12CCCC[C@H]1CC[C@@H]1OC(=O)[C@@H](Cc3ccccc3)N=C12 | 12 | 12 | > 1200 | > 1200 | > 1200
27 | O=C1O[C@@H]2CCc3ccccc3C2=N[C@H]1Cc1ccccc1 | 24 | 30 | > 1000 | > 1000 | > 1000
25 | O=C1O[C@@H]2CCc3ccccc3C2=N[C@H]1Cc1c[nH]c2ccccc12 | 22 | 26 | > 1000 | > 1000 | > 1000
